Results as given in ChEMBL document CHEMBL4364294 (J Med Chem, 2019).

Columns and labels:
[1] = AUC (0 to infinity) in Sprague-Dawley rat at 25 mg/kg, iv administered as single dose; format: ADME, organism-based; set-up: dose 25 mg/kg, route intravenous, time infinity; details: in vivo
How it was run: (§1)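 Sprague-Dawley rats were given single doses, intravenous at 10–50 mg/kg or oral at 10, 25 and 50 mg/kg. Plasma PK parameters were CL, AUC0-inf, t1/2, Cmax and %F.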

[2] = Intrinsic clearance in human liver microsomes; format: ADME, Microsome; details: read-out: CLH
[3] = AUC (0 to infinity) in Sprague-Dawley rat at 25 mg/kg, po administered as single dose; format: ADME, organism-based; set-up: dose 25 mg/kg, time infinity, route oral; details: in vivo; how it was run: as §1
[4] = Half life in dog at 25 mg/kg, iv administered as single dose; format: ADME, organism-based, Canis lupus familiaris; details: in vivo
How it was run: (§2)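 Dogs were dosed once, by iv injection or orally, with oral doses spanning 5 to 50 mg/kg. Plasma pharmacokinetic parameters were derived: CL, AUC0-inf, t1/2, Cmax and %F.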

[5] = AUC (0 to infinity) in dog at 25 mg/kg, iv administered as single dose; format: ADME, organism-based, Canis lupus familiaris; set-up: dose 25 mg/kg, route intravenous, time infinity; details: in vivo
How it was run: (§3)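 Dogs were given single intravenous doses, or oral doses from 5 to 50 mg/kg. Plasma PK parameters were CL, AUC0-inf, t1/2, Cmax and %F.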

[6] = Clearance in C57Bl6 mouse at 50 mg/kg, iv administered as single dose; format: ADME, organism-based; details: in vivo
How it was run: (§4)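 C57Bl/6 mice were given single intravenous or oral doses (oral at 10 and 100 mg/kg). Plasma PK parameters were CL, AUC0-inf, t1/2, Cmax and %F.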

[7] = AUC (0 to 12 hrs) in dog at 200 mg/kg administered twice daily for 28 days with 2 week recovery; format: ADME, organism-based, Canis lupus familiaris; set-up: dose 200 mg/kg, time < 12 hr; details: in vivo
[8] = AUC (0 to infinity) in dog at 15 mg/kg, po administered as single dose; format: ADME, organism-based, Canis lupus familiaris; set-up: dose 15 mg/kg, route oral, time infinity; details: in vivo; how it was run: as §3
[9] = AUC (0 to infinity) in dog at 3 mg/kg, iv administered as single dose; format: ADME, organism-based, Canis lupus familiaris; set-up: dose 3 mg/kg, time infinity, route intravenous; details: in vivo; how it was run: as §3
[10] = Cmax in C57Bl6 mouse at 100 mg/kg, po administered as single dose; format: ADME, organism-based; set-up: dose 100 mg/kg, route oral; details: in vivo; how it was run: as §4
[11] = AUC (0 to infinity) in Sprague-Dawley rat at 10 mg/kg, po administered as single dose; format: ADME, organism-based; set-up: dose 10 mg/kg, route oral, time infinity; details: in vivo; how it was run: as §1
[12] = Oral bioavailability in dog at 5 mg/kg administered as single dose; format: ADME, organism-based, Canis lupus familiaris; details: in vivo; how it was run: as §2
[13] = Aqueous solubility of the compound at pH 7.4; format: physicochemical
[14] = Stability in human microsomes assessed as parent compound remaining after 90 mins in presence of phase 1 and 2 metabolic cofactors; format: ADME, Microsome; details: read-out: Stability
[15] = Oral bioavailability in C57Bl6 mouse at 100 mg/kg administered as single dose; format: ADME, organism-based; details: in vivo
How it was run: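 C57Bl/6 mice received a single oral dose of 10 or 100 mg/kg, with iv dosing run for comparison. Plasma AUC0-inf, t1/2, Cmax and oral bioavailability (%F) were determined.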

[16] = AUC (0 to infinity) in dog at 5 mg/kg, po administered as single dose; format: ADME, organism-based, Canis lupus familiaris; set-up: dose 5 mg/kg, time infinity, route oral; details: in vivo; how it was run: as §3
[17] = AUC (0 to infinity) in dog at 50 mg/kg, po administered as single dose; format: ADME, organism-based, Canis lupus familiaris; set-up: dose 50 mg/kg, route oral, time infinity; details: in vivo; how it was run: as §3
[18] = Half life in C57Bl6 mouse at 50 mg/kg, iv administered as single dose; format: ADME, organism-based; details: in vivo; how it was run: as §4
[19] = Permeability across apical to basolateral side in human Caco2 cells; format: ADME, cell-based; details: Caco-2, read-out: permeability
[20] = Clearance in dog at 1 mg/kg, iv administered as single dose; format: ADME, organism-based, Canis lupus familiaris; details: in vivo; how it was run: as §3
[21] = Half life in C57Bl6 mouse at 10 mg/kg, po administered as single dose; format: ADME, organism-based; details: in vivo; how it was run: as §4
[22] = Stability in rat microsomes assessed as parent compound remaining after 90 mins in presence of phase 1 and 2 metabolic cofactors; format: ADME, Microsome; details: read-out: Stability
[23] = Oral bioavailability in dog at 150 mg/kg administered as single dose; format: ADME, organism-based, Canis lupus familiaris; details: in vivo
[24] = Cmax in dog at 150 mg/kg, po administered as single dose; format: ADME, organism-based, Canis lupus familiaris; set-up: dose 150 mg/kg, route oral; details: in vivo
[25] = Half life in Sprague-Dawley rat at 50 mg/kg, iv administered as single dose; format: ADME, organism-based; details: in vivo
How it was run: (§5)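 Sprague-Dawley rats each received one dose of drug, either iv across 10-50 mg/kg or orally at 10, 25 and 50 mg/kg. Plasma pharmacokinetics covered CL, AUC0-inf, t1/2, Cmax and Tmax. Oral bioavailability (%F) was obtained from the oral and iv exposures.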

[26] = Oral bioavailability in Sprague-Dawley rat at 50 mg/kg administered as single dose; format: ADME, organism-based; details: in vivo; how it was run: as §5
[27] = Toxicity in dog administered twice daily for 28 days with 2 week recovery; set-up: species or system Canis lupus familiaris; details: in vivo
How it was run: (§6)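 Rats and dogs underwent 28-day repeat-dose studies with twice-daily dosing, followed by a 2-week recovery period. The NOAEL (mg/kg/dose BID) was established, and the matching systemic exposure was reported as AUC0-inf.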

[28] = AUC (0 to infinity) in C57Bl6 mouse at 10 mg/kg, po administered as single dose; format: ADME, organism-based; set-up: dose 10 mg/kg, time infinity, route oral; details: in vivo; how it was run: as §4
[29] = AUC (0 to infinity) in dog at 150 mg/kg, po administered as single dose; format: ADME, organism-based, Canis lupus familiaris; set-up: dose 150 mg/kg, time infinity, route oral; details: in vivo
[30] = Oral bioavailability in Sprague-Dawley rat at 25 mg/kg administered as single dose; format: ADME, organism-based; details: in vivo; how it was run: as §5
[31] = AUC (0 to infinity) in Sprague-Dawley rat at 50 mg/kg, po administered as single dose; format: ADME, organism-based; set-up: dose 50 mg/kg, route oral, time infinity; details: in vivo; how it was run: as §1
[32] = Half life in Sprague-Dawley rat at 25 mg/kg, iv administered as single dose; format: ADME, organism-based; details: in vivo; how it was run: as §5
[33] = AUC (0 to infinity) in C57Bl6 mouse at 50 mg/kg, iv administered as single dose; format: ADME, organism-based; set-up: dose 50 mg/kg, route intravenous, time infinity; details: in vivo; how it was run: as §4
[34] = Cmax in Sprague-Dawley rat at 10 mg/kg, po administered as single dose; format: ADME, organism-based; set-up: dose 10 mg/kg, route oral; details: in vivo; how it was run: as §1
[35] = Toxicity in rat administered twice daily for 28 days with 2 week recovery; details: in vivo; how it was run: as §6
[36] = AUC (0 to infinity) in Sprague-Dawley rat at 50 mg/kg, iv administered as single dose; format: ADME, organism-based; set-up: dose 50 mg/kg, time infinity, route intravenous; details: in vivo; how it was run: as §1

O[C@H](C[C@H]1c2c(F)cccc2-c2cncn21)[C@H]1CC[C@H](O)CC1 [NAVOXIMOD]
AUC(0-inf) [1]: 13400 ng·h/mL
predicted hepatic clearance [2]: 8.52 mL/min/kg
AUC(0-inf) [3]: 7980 ng·h/mL
half-life [4]: 6.9 h
AUC(0-inf) [5]: 10000 ng·h/mL
clearance [6]: 25 mL/min/kg
AUC at 12 h [7]: 22600 ng·h/mL
AUC(0-inf) [8]: 1040 ng·h/mL
AUC(0-inf) [9]: 901 ng·h/mL
Cmax [10]: 14200 ng/mL
AUC(0-inf) [11]: 1630 ng·h/mL
bioavailability [12]: 13.7%
solubility [13]: > 200 µM
remaining at […] [14]: > 85%
bioavailability [15]: 87%
AUC(0-inf) [16]: 207 ng·h/mL
AUC(0-inf) [17]: 8640 ng·h/mL
half-life [18]: 3 h
Papp A→B [19]: 22.7 ×10⁻⁶ cm/s
clearance [20]: 59.3 mL/min/kg
half-life [21]: 1.2 h
remaining at […] [22]: > 85%
bioavailability [23]: 71.8%
Cmax [24]: 40400 ng/mL
half-life [25]: 1 h
bioavailability [26]: 44.1%
NOAEL at 28 days [27]: 200 mg/kg
AUC(0-inf) [28]: 3780 ng·h/mL
AUC(0-inf) [29]: 57800 ng·h/mL
bioavailability [30]: 60.4%
AUC(0-inf) [31]: 15400 ng·h/mL
half-life [32]: 1.25 h
AUC(0-inf) [33]: 34600 ng·h/mL
Cmax [34]: 1560 ng/mL
NOAEL at 28 days [35]: 250 mg/kg
AUC(0-inf) [36]: 35000 ng·h/mL
